According to ChEMBL document CHEMBL1154075, “Synthesis and biological evaluation of (11)C-labeled beta-galactosyl triazoles as potential PET tracers for in vivo LacZ reporter gene imaging” (Bioorg Med Chem, 2009):
Several values for one entry are separate records, joined by “and”; a condition that tells them apart may be missing. Equal values may be shown once.

What was measured:
[1] = molecular target: Beta-galactosidase (Escherichia coli) (UniProt Q8VNN2); experiment: Inhibition of Escherichia coli beta-galactosidase assessed as substrate hydrolysis at 1 mg/ml after 15 mins by competitive binding assay in presence of ONPG; set-up: scale not given: the % may be the effect or the level left; settings: tested as the 11C-labelled form
How it was run: (§1)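 E. coli β-gal (10 U, 149 U/mg) was incubated at 37 °C with 1 mg/mL triazole in HEPES pH 7.0 (120 mM) containing 4 mM MgSO4 and 180 mM NaCl. ONPG (1 mg in 1 mL HEPES solution) was then added. Samples taken 15 and 90 min later were analysed by RP-HPLC with UV detection.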

[2] = molecular target: Beta-galactosidase (Escherichia coli) (UniProt Q8VNN2); experiment: Inhibition of Escherichia coli beta-galactosidase assessed as substrate hydrolysis at 1 mg/ml after 90 mins by competitive binding assay in presence of ONPG; set-up: scale not given: the % may be the effect or the level left; settings: tested as the 11C-labelled form; how it was run: as §1
Stomach [3] = experiment: Biodistribution in NMRI mouse stomach assessed per gram of tissue at 37 MBq/ml, iv after 2 mins; type: ADME, organism-based; settings: in vivo
How it was run: (§2)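 Male NMRI mice (35–45 g), isoflurane-anaesthetised (2.5% in O2), given 0.1 mL tracer at about 37 MBq/mL in 0.9% NaCl (ethanol <10%) via tail vein. Killed by decapitation at 2 or 60 min p.i., n = 4 per time point. Blood and organs weighed, gamma counted and background corrected. Expressed as %ID/g; blood mass taken as 7% of body mass. Mean ± SD.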

HEK293 [4] = experiment: Drug uptake in human HEK293 cells assessed as radioactivity after 120 mins; type: ADME, cell-based; settings: hek293, 2 h
How it was run: (§3)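 293T cells were lentivirally transduced with LacZ or, as control, VZV-tk, and kept in DMEM/10% FCS with 1 µg/mL puromycin. 200,000 cells per well were seeded and used after 24 h. Cells received fresh medium with 1.1 MBq tracer per well for 30–120 min at 37 °C, 5% CO2. After ice-cold PBS washes, cells were lysed; lysate and supernatant were gamma counted. Result is % radioactivity in the cell fraction, triplicate means.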

[5] = Biodistribution in NMRI mouse spleen + pancreas assessed per gram of tissue at 37 MBq/ml, iv after 60 mins; type: ADME, organism-based; settings: in vivo, 1 h; how it was run: as §2
Plasma = experiment: Metabolic stability in NMRI mouse plasma assessed as drug recovery at 18 MBq, iv after 30 mins by RP-HPLC; type: ADME, organism-based; settings: in vivo, 0.5 h
How it was run: (§4)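 NMRI mice under isoflurane received about 18 MBq tracer iv and were decapitated at 10 or 30 min, n = 2. Plasma was separated from heparinised blood by centrifugation; urine was taken at 30 min by bladder voiding and mixed with authentic compound. Both were analysed by gradient RP-HPLC, fractions gamma counted, and intact tracer was expressed as % of recovered radioactivity.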

Liver [6] = experiment: Biodistribution in NMRI mouse liver assessed per gram of tissue at 37 MBq/ml, iv after 2 mins; type: ADME, organism-based; settings: in vivo; how it was run: as §2
[7] = Biodistribution in NMRI mouse carcass at 37 MBq/ml, iv after 60 mins; type: ADME, organism-based; settings: in vivo, 1 h
How it was run: (§5)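 Male NMRI mice under isoflurane received 0.1 mL of about 37 MBq/mL tracer iv in saline (ethanol <10%). Decapitated at 2 or 60 min, n = 4 per time point. Radioactivity counted in a NaI(Tl) well counter and expressed as %ID, i.e. cpm in organ over total cpm recovered. Mean ± SD.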

[8] = Octanol-phosphate buffer partition coefficient, log P of the compound; type: physicochemical
How it was run: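 About 555 kBq of purified tracer was added to 2 mL n-octanol and 2 mL 0.025 M sodium phosphate pH 7.4. The mixture was vortexed 2 min at room temperature and centrifuged 5 min at 1837 g. Aliquots of each phase were weighed and gamma counted. P was taken as cpm/mL in octanol over cpm/mL in buffer, after density correction. At least triplicate.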

[9] = Metabolic stability in NMRI mouse urine assessed as drug recovery at 18 MBq, iv after 30 mins by RP-HPLC; type: ADME, organism-based; settings: in vivo, 0.5 h; how it was run: as §4
[10] = Biodistribution in NMRI mouse urine at 37 MBq/ml, iv after 2 mins; type: ADME, organism-based; settings: in vivo; how it was run: as §5
Brain = experiment: Biodistribution in NMRI mouse brain assessed per gram of tissue at 37 MBq/ml, iv after 60 mins; type: ADME, organism-based; settings: in vivo, 1 h; how it was run: as §2
Kidney [11] = experiment: Biodistribution in NMRI mouse kidney assessed per gram of tissue at 37 MBq/ml, iv after 60 mins; type: ADME, organism-based; settings: in vivo, 1 h; how it was run: as §2
[12] = Biodistribution in NMRI mouse urine at 37 MBq/ml, iv after 60 mins; type: ADME, organism-based; settings: in vivo, 1 h; how it was run: as §5
Kidney [13] = experiment: Biodistribution in NMRI mouse kidney assessed per gram of tissue at 37 MBq/ml, iv after 2 mins; type: ADME, organism-based; settings: in vivo; how it was run: as §2
Stomach [14] = experiment: Biodistribution in NMRI mouse stomach assessed per gram of tissue at 37 MBq/ml, iv after 60 mins; type: ADME, organism-based; settings: in vivo, 1 h; how it was run: as §2
Liver [15] = experiment: Biodistribution in NMRI mouse liver assessed per gram of tissue at 37 MBq/ml, iv after 60 mins; type: ADME, organism-based; settings: in vivo, 1 h; how it was run: as §2
[16] = Biodistribution in NMRI mouse carcass at 37 MBq/ml, iv after 2 mins; type: ADME, organism-based; settings: in vivo; how it was run: as §5
[17] = molecular target: Beta-galactosidase (Escherichia coli) (UniProt P00722); experiment: Inhibition of beta-galactosidase
Blood [18] = experiment: Biodistribution in NMRI mouse blood assessed per gram of tissue at 37 MBq/ml, iv after 2 mins; type: ADME, organism-based; settings: in vivo; how it was run: as §2
Blood [19] = experiment: Biodistribution in NMRI mouse blood assessed per gram of tissue at 37 MBq/ml, iv after 60 mins; type: ADME, organism-based; settings: in vivo, 1 h; how it was run: as §2
HEK293 [20] = experiment: Drug uptake in human HEK293 cells assessed as radioactivity after 30 mins; type: ADME, cell-based; settings: hek293, 0.5 h; how it was run: as §3

Beta-galactosidase (Escherichia coli) (UniProt Q8VNN2), sequence (Q8VNN2 whole entry, looked up): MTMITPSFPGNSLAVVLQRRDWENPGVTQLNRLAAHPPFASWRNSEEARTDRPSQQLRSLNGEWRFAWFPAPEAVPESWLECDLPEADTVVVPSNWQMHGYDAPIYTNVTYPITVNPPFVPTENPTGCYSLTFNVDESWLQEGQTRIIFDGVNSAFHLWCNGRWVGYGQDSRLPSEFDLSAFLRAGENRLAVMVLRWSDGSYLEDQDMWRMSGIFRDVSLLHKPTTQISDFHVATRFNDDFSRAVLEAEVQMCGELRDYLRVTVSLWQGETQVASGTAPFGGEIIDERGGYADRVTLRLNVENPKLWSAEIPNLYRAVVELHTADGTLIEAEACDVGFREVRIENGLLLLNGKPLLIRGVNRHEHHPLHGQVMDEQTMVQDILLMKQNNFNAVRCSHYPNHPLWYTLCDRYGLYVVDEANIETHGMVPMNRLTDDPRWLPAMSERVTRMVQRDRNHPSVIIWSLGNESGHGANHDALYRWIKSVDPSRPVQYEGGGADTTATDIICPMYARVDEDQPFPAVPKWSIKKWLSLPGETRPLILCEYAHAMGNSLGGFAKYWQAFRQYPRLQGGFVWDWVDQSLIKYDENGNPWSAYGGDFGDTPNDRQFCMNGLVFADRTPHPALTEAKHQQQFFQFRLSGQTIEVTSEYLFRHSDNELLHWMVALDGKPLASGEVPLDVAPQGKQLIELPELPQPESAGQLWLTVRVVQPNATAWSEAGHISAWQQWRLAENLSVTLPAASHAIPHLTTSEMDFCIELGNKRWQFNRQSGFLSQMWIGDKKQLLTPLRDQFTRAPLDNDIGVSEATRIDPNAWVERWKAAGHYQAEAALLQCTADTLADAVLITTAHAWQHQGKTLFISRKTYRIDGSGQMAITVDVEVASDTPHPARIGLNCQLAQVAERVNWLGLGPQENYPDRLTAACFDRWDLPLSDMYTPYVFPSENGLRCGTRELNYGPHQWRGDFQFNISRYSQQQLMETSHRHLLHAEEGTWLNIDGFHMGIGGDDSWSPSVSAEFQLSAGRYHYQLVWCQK
Beta-galactosidase (Escherichia coli) (UniProt P00722), sequence (P00722 whole entry, looked up): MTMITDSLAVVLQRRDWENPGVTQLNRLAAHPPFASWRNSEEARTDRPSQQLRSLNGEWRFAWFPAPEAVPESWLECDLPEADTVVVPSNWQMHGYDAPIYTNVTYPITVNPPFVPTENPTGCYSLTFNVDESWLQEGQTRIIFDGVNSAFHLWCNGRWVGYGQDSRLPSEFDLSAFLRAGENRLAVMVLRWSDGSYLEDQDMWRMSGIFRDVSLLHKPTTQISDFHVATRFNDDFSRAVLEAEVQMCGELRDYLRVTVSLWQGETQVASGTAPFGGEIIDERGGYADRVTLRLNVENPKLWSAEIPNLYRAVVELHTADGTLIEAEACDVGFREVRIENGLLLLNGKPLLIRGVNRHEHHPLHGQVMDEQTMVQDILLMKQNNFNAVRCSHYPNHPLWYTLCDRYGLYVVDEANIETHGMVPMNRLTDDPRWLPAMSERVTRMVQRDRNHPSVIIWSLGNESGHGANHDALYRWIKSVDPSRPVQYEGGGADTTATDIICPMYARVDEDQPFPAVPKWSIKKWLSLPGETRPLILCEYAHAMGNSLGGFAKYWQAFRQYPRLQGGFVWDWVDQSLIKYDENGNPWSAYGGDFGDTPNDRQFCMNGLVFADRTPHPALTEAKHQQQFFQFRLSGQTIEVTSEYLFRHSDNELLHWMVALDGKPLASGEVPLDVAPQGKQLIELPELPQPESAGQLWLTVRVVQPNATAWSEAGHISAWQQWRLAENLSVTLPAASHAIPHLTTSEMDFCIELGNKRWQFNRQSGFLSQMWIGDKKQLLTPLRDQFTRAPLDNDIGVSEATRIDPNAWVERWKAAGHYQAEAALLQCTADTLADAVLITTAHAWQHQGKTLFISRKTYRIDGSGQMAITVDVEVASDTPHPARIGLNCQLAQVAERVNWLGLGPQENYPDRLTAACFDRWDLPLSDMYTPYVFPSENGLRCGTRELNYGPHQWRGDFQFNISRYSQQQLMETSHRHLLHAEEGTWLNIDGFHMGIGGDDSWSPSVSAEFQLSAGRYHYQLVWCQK

Structure (SMILES)	Drug uptake (Stomach [3])	Drug uptake (HEK293 [4]) [%]	Drug uptake [5]	Stability (Plasma)	Drug uptake (Liver [6])	Drug uptake [7] [%ID]	logP [8]	Stability [9]	Drug uptake [10] [%ID]	Drug uptake (Brain)	Drug uptake (Kidney [11])	Drug uptake [12] [%ID]	Drug uptake (Kidney [13])	Drug uptake (Stomach [14])	Drug uptake (Liver [15])	Drug uptake [16] [%ID]	further results
COc1ccc(-c2cn([C@@H]3O[C@H](CO)[C@H](O)[C@H](O)[C@H]3O)nn2)cc1																	Activity [1]: 40%; Activity [2]: 70%
[11CH3]Oc1ccc(-c2cn([C@@H]3O[C@H](CO)[C@H](O)[C@H](O)[C@H]3O)nn2)cc1	0.9 %ID and 1.5 %ID	0.4	0.6 %ID and 1.7 %ID	Stable	18.7 %ID and 8.7 %ID	19.6	-0.1	Stable	3.1	0 %ID and 0.3 %ID	4 %ID and 4.4 %ID	47.5	16.1 %ID and 19.3 %ID	0.9 %ID and 1.4 %ID	13.4 %ID and 6.3 %ID	38.1	
OC[C@H]1O[C@@H](n2cc(-c3ccccc3)nn2)[C@H](O)[C@@H](O)[C@H]1O																	Ki [17]: 330 µM
[11CH3]Oc1ccc2cc(-c3cn([C@@H]4O[C@H](CO)[C@H](O)[C@H](O)[C@H]4O)nn3)ccc2c1	1.1 %ID and 0.9 %ID	1.4	0.4 %ID and 1.2 %ID	Stable	12.1 %ID and 25.8 %ID	12.2	1.4	Stable	0.1	0 %ID and 0.2 %ID	1 %ID and 1.4 %ID	2.8	7.2 %ID and 5.7 %ID	0.4 %ID and 0.2 %ID	7.1 %ID and 3.4 %ID	34.3	Drug uptake (Blood [18]): 50.9 %ID and 18.6 %ID; Drug uptake (Blood [19]): 4.2 %ID and 1.6 %ID; Drug uptake (HEK293 [20]): 0.6%
